The RNAGym collection of RNA variant scans (doi:10.1038/nmeth.2970)

B1: NELF-E aptamer (parent)
chain: CCCAACGACUGCCGAGCGAGAUUACGCUUGAGCGCCCCACUGAGGAUGCCCACGGGCGAUUGGGGCACGG

Variants of: B1
Assay: HiTS-RAP
Conditions: with NELF-E (Drosophila)
Outline: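 Aptamer DNA templates carrying a T7 promoter and ter site were sequenced on an Illumina GAIIx flowcell, then transcribed in situ by T7 RNA polymerase and halted by GST-Tus (30 minutes, 37°C). Clusters were imaged after 30-minute room-temperature equilibration with NELF-E-mOrange at 0.064 to 1000 nM in HEPES binding buffer, and only the first binding curve was used. Intensities were normalised to sequencing intensity and averaged per sequence. Kd came from weighted Hill fits, keeping fits with variance below 1,000,000.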

Variant | Kd [nM]
CCCAACUACUGCCGAGCGAGAUUACGCUUGAGCGCCCCACUGAGAAUGCCCACGGGCGAUUGGGGCACGG [G7U G45A] | 21.8
CCCAACUACUGCCGAGCGAGAUUACGCUUGAGCGCCCCACUGAGGAUGCCCACGGGCGAUUGAGGCACGG [G7U G63A] | 19.9
CCCAACUACUGCCGAGCGAGAUUACGCUUGAGCGCCCCACUGAGGAUGCCCACGGGCGAUUGUGGCACGG [G7U G63U] | 15.8
CCCAACUACUGCCGAGCGAGAUGACGCUUGAGCGCCCCACUGAGGAUGCCCACGGGCGAUUGGGGCACGG [G7U U23G] | 6.08
CCCAACUACUGCCGAGCGAGAUCACGCUUGAGCGCCCCACUGAGGAUGCCCACGGGCGAUUGGGGCACGG [G7U U23C] | 4.06
CCCAACUACUGCCGAGCGAGAUUACGCUUGAGCGCCCCACGGAGGAUGCCCACGGGCGAUUGGGGCACGG [G7U U41G] | 6.05
CCCAACUACUGCCGAGCGAGAUUACGCUUGAGCGCCCCACAGAGGAUGCCCACGGGCGAUUGGGGCACGG [G7U U41A] | 64.3
CCCAACUACUGCCGAGCGAGAUUACGCUUGAGCGCCCCACCGAGGAUGCCCACGGGCGAUUGGGGCACGG [G7U U41C] | 91.2
CCCAACUACUGCCGAGCGAGACUACGCUUGAGCGCCCCACUGAGGAUGCCCACGGGCGAUUGGGGCACGG [G7U U22C] | 5.8
CCCAACUACUGCCGAGCGAGAAUACGCUUGAGCGCCCCACUGAGGAUGCCCACGGGCGAUUGGGGCACGG [G7U U22A] | 6.43
CCCAACUACUGCCGAGCGAGAGUACGCUUGAGCGCCCCACUGAGGAUGCCCACGGGCGAUUGGGGCACGG [G7U U22G] | 6.14
CCCAACUACUGCCGAGCGAGAUUACGCUUGAGCGCCCCACUGAUGAUGCCCACGGGCGAUUGGGGCACGG [G7U G44U] | 16.7
CCCAACUACUGCCGAGCGAGAUUACGCUUGAGCGCCCCACUGAGGAUGCCCACGGGCGAUUGGGACACGG [G7U G65A] | 4.96
CCCAACUACUGCCGAGCGAGAUUACGCUUGAGCGCCCCACUGAGGAUGCCCACGGGCGAUUGGGUCACGG [G7U G65U] | 7.38
CCCAACGCCUGCCGAGCGAGAUUACGCUUGAGCGCCCCACUGAGGAUGCCCACGGGCGAUUGGGGCACGG [A8C] | 6.72
CCCAACGGCUGCCGAGCGAGAUUACGCUUGAGCGCCCCACUGAGGAUGCCCACGGGCGAUUGGGGCACGG [A8G] | 5.44
CCCAACGGCUGCCGAGCGAGUUUACGCUUGAGCGCCCCACUGAGGAUGCCCACGGGCGAUUGGGGCACGG [A8G A21U] | 5.17
CCCAACGGCUGCCGAGCGAGGUUACGCUUGAGCGCCCCACUGAGGAUGCCCACGGGCGAUUGGGGCACGG [A8G A21G] | 6.28
CCCAACGCGUGCCGAGCGAGAUUACGCUUGAGCGCCCCACUGAGGAUGCCCACGGGCGAUUGGGGCACGG [A8C C9G] | 7.53

Variant | Kd [nM]
CCCAACGCCUGCCGAGCGAGAUGACGCUUGAGCGCCCCACUGAGGAUGCCCACGGGCGAUUGGGGCACGG [A8C U23G] | 7.61
CCCAACGGCUGCCGAGCGAGAUUACGCUUGAGCGCCCCUCUGAGGAUGCCCACGGGCGAUUGGGGCACGG [A8G A39U] | 21.7
CCCAACGGCUGCCGAGCGAGAUUACGCUUGAGCGCCCCGCUGAGGAUGCCCACGGGCGAUUGGGGCACGG [A8G A39G] | 12.8
CCCAACGGCUGCCGAGCGAGAUUUCGCUUGAGCGCCCCACUGAGGAUGCCCACGGGCGAUUGGGGCACGG [A8G A24U] | 5.52
CCCAACGGCUGCCGAGCGAGAUUGCGCUUGAGCGCCCCACUGAGGAUGCCCACGGGCGAUUGGGGCACGG [A8G A24G] | 6.27
CCCAACGGCUGCCGAGCGAGAUUACGCUUGAGCGCCCCACUGAGGAUGCCCGCGGGCGAUUGGGGCACGG [A8G A52G] | 4.33
CCCAACGGCUGCCGAGCGAGAUUACGCUUGAGCGCCCCACUGAGGAUGCCCUCGGGCGAUUGGGGCACGG [A8G A52U] | 15.5
CCCAACUACAGCCGAGCGAGAUUACGCUUGAGCGCCCCACUGAGGAUGCCCACGGGCGAUUGGGGCACGG [G7U U10A] | 7.85
CCCAACUACCGCCGAGCGAGAUUACGCUUGAGCGCCCCACUGAGGAUGCCCACGGGCGAUUGGGGCACGG [G7U U10C] | 5.96
CCCAACUACGGCCGAGCGAGAUUACGCUUGAGCGCCCCACUGAGGAUGCCCACGGGCGAUUGGGGCACGG [G7U U10G] | 5.68
CCCAACGGCUGCUGAGCGAGAUUACGCUUGAGCGCCCCACUGAGGAUGCCCACGGGCGAUUGGGGCACGG [A8G C13U] | 4.41
CCCAACGGCUGCAGAGCGAGAUUACGCUUGAGCGCCCCACUGAGGAUGCCCACGGGCGAUUGGGGCACGG [A8G C13A] | 6.62
CCCAACGGCUGCGGAGCGAGAUUACGCUUGAGCGCCCCACUGAGGAUGCCCACGGGCGAUUGGGGCACGG [A8G C13G] | 5.95
CCCAACGGCUGGCGAGCGAGAUUACGCUUGAGCGCCCCACUGAGGAUGCCCACGGGCGAUUGGGGCACGG [A8G C12G] | 5.74
CCCAACGGCUGUCGAGCGAGAUUACGCUUGAGCGCCCCACUGAGGAUGCCCACGGGCGAUUGGGGCACGG [A8G C12U] | 5.09
CCCAACGGCUGCCGAGCGAGAUUACGCUUGAGCGCCCCACUGAGGAUGCCCACGGGCGUUUGGGGCACGG [A8G A59U] | 57.1
CCCAACGGCUGCCGAGCGAGAUUACGCUUGAGCGCCCCACUGAGGAUGCCCACGGGCGGUUGGGGCACGG [A8G A59G] | 89.2
CCCAACUACUGCCGAGCGAGAUUACGCUUGAGCGCCCCACUGAGGAUACCCACGGGCGAUUGGGGCACGG [G7U G48A] | 12
CCCAACGCCUGCGGAGCGAGAUUACGCUUGAGCGCCCCACUGAGGAUGCCCACGGGCGAUUGGGGCACGG [A8C C13G] | 6.73
